The values that follow come from ChEMBL document CHEMBL1629663, “Postantibiotic effects of telavancin against 16 gram-positive organisms” (Antimicrob Agents Chemother, 2009).

Format in all cases: functional
In assay [1] the test system is Staphylococcus aureus. Nature of the assay: Antimicrobial activity against vancomycin-susceptible-, methicillin-resistant Staphylococcus aureus 1130 assessed as time required to induce sub-MIC effect at 0.2 times MIC exposed for 2 hrs by plate counting method. In a few lines: (§1)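 Sub-MIC effect: cultures not preexposed to drug were diluted and handled as in the PA-SME procedure in Mueller-Hinton broth with final 0.2, 0.3 or 0.4× MIC, plus a drug-free control. Viable plate counts were taken every 2 h until McFarland 1 turbidity. Duration was derived from growth curves. Two experiments were run, each with a new inoculum.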

In assay [2] the test system is Staphylococcus aureus. Nature of the assay: Antimicrobial activity against vancomycin-intermediate-, methicillin-resistant Staphylococcus aureus 1287 assessed as post-antibiotic effect at 10 times MIC pre-exposed to Telavancin for 1 hr by plate counting method. In a few lines: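 Viable plate count method in Mueller-Hinton broth. Direct colony suspension inoculum of about 5 × 10^6 CFU/ml was exposed to 10× MIC for 1 h at 35°C in a shaking water bath, then diluted 1:1,000 to remove drug. Counts were taken before exposure, at 0 h, then every 2 h until McFarland no. 1 turbidity. PAE = T − C, the time to a 1 log10 rise versus an unexposed growth control.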

For assay [3], the system named is Staphylococcus aureus. Nature of the assay: Antimicrobial activity against heterogenous vancomycin-intermediate-, methicillin-resistant Staphylococcus aureus 618 assessed as time required to induce sub-MIC effect at 0.3 times MIC […] by plate counting method. The gist of the method: (§2)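 SME, viable plate count method: no prior drug exposure. About 5 × 10^6 CFU/ml in Mueller-Hinton broth at 35°C received 0.2, 0.3 or 0.4× MIC, alongside a drug-free tube. Counts were taken at the start, then every 2 h until McFarland no. 1 turbidity, as log10 CFU/ml against time. Two separate experiments, each with a new inoculum.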

Assay [4] concerns Staphylococcus aureus. Nature of the assay: Antimicrobial activity against vancomycin-intermediate-, methicillin-resistant Staphylococcus aureus 770 assessed as time required to induce post antibiotic sub-MIC effect at 0.4 times MIC […] by plate counting method. In a few lines: (§3)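 PAE was first induced with 10× MIC for 1 h at 35°C (inoculum about 5 × 10^6 CFU/ml, Mueller-Hinton broth) and ended by 1:1,000 dilution. Cultures were then split and given 0.2, 0.3 or 0.4× MIC, with one tube left without drug. Viable counts were taken before exposure, after dilution, then every 2 h until McFarland no. 1 turbidity. Two separate experiments, each with a new inoculum.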

For assay [5], the system named is Staphylococcus aureus. Description: Antimicrobial activity against vancomycin-resistant-, methicillin-resistant Staphylococcus aureus 510 assessed as time required to induce sub-MIC effect at 0.2 times MIC exposed for 2 hrs by plate counting method. In a few lines:
as §1

Assay [6] concerns Staphylococcus aureus. Nature of the assay: Antimicrobial activity against vancomycin-intermediate-, methicillin-resistant Staphylococcus aureus 1287 by microdilution method. For orientation: In broth dilution the organism is exposed to a series of concentrations in liquid medium.
For assay [7], the system named is Streptococcus pyogenes. Nature of the assay: Antimicrobial activity against Streptococcus pyogenes HMC 414 assessed as time required to induce post antibiotic sub-MIC effect at 0.2 times MIC pre-exposed to Telavancin for 2 hrs by plate counting method. The conditions noted are these: in the assay text read “for 1 hr” for “for 2 hrs”. The gist of the method: (§4)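 Mueller-Hinton broth cultures of about 5 × 10^6 CFU/ml were pre-exposed to telavancin at 10× MIC for 1 h at 35°C, then diluted 1:1,000. Telavancin was re-added to final 0.2, 0.3 or 0.4× MIC, alongside a drug-free tube. Viable counts were taken before exposure, after dilution, then every 2 h until McFarland no. 1 turbidity. Duration comes from log10 CFU/ml-versus-time plots; two separate experiments with fresh inocula.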

Assay [8] has as its system Staphylococcus aureus. Nature of the assay: Antimicrobial activity against vancomycin-intermediate-, methicillin-resistant Staphylococcus aureus 1984 assessed as time required to induce post antibiotic sub-MIC effect at 0.4 times MIC […] by plate counting method. In a few lines:
as §3

The subject of assay [9] is Enterococcus faecium. Description: Antimicrobial activity against Enterococcus faecium HMC 588 assessed as time required to induce post antibiotic sub-MIC effect at 0.2 times MIC pre-exposed to Telavancin […] by plate counting method. The gist of the method:
as §4

The subject of assay [10] is Enterococcus faecium. Nature of the assay: Antimicrobial activity against Enterococcus faecium HMC 588 assessed as time required to induce post antibiotic sub-MIC effect at 0.3 times MIC […] by plate counting method. In a few lines: as §4
In assay [11] the test system is Enterococcus faecalis. Description: Antimicrobial activity against Enterococcus faecalis HMC 571 by microdilution method.
For assay [12], the system named is Streptococcus pyogenes. Description: Antimicrobial activity against Streptococcus pyogenes HMC 414 assessed as time required to induce post antibiotic sub-MIC effect at 0.3 times MIC exposed for […] by plate counting method. The gist of the method:
as §4

In assay [13] the test system is Streptococcus agalactiae. Nature of the assay: Antimicrobial activity against Streptococcus agalactiae HMC 5 assessed as time required to induce sub-MIC effect at 0.3 times MIC exposed for 2 hrs by plate counting method. In a few lines:
(§5)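 Unexposed Mueller-Hinton broth cultures (about 5 × 10^6 CFU/ml, 35°C) were handled as in the PA-SME set but without the 10× MIC pre-exposure. They were diluted 1:1,000, then given telavancin at final 0.2, 0.3 or 0.4× MIC, with a drug-free control. Viable counts were taken every 2 h until McFarland no. 1 turbidity. Effect duration comes from log10 CFU/ml-time plots; two separate experiments with new inocula.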

Assay [14] has as its system Enterococcus faecium. Description: Antimicrobial activity against Enterococcus faecium HMC 588 by microdilution method.
Assay [15] relates to Staphylococcus aureus. Nature of the assay: Antimicrobial activity against vancomycin-intermediate-, methicillin-resistant Staphylococcus aureus 1287 assessed as time required to induce post antibiotic sub-MIC effect at 0.3 times MIC […] by plate counting method. The gist of the method: as §3
Assay [16] relates to Staphylococcus aureus. Description: Antimicrobial activity against vancomycin-susceptible-, methicillin-resistant Staphylococcus aureus 1307 assessed as time required to induce post antibiotic sub-MIC effect at 0.2 times MIC pre-exposed to Telavancin […] by plate counting method. The gist of the method:
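After 1 h preexposure to 10× MIC at 35°C and 1:1,000 dilution, cultures were split, and drug was re-added to final 0.2, 0.3 or 0.4× MIC, with a drug-free tube. Viable counts were taken every 2 h until McFarland 1 turbidity. Duration was derived from log10 CFU/ml versus time curves. Two experiments were run, each with a new inoculum.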

Assay [17] relates to Staphylococcus aureus. Description: Antimicrobial activity against heterogenous vancomycin-intermediate-, methicillin-resistant Staphylococcus aureus 618 assessed as time required to induce post antibiotic sub-MIC effect at 0.3 times MIC […] by plate counting method. The gist of the method: as §3
Assay [18] deals with Enterococcus faecalis. Nature of the assay: Antimicrobial activity against Enterococcus faecalis ATCC 29212 assessed as time required to induce sub-MIC effect at 0.3 times MIC exposed for 2 hrs by plate counting method. In a few lines: as §5
Assay [19] concerns Staphylococcus aureus. Description: Antimicrobial activity against vancomycin-intermediate-, methicillin-resistant Staphylococcus aureus 1287 assessed as time required to induce sub-MIC effect at 0.4 times MIC […] by plate counting method. The gist of the method: as §2
The subject of assay [20] is Staphylococcus aureus. Nature of the assay: Antimicrobial activity against heterogenous vancomycin-intermediate-, methicillin-resistant Staphylococcus aureus 873 assessed as time required to induce post antibiotic sub-MIC effect at 0.3 times MIC […] by plate counting method. The gist of the method: as §3
Assay [21] relates to Enterococcus faecalis. Description: Antimicrobial activity against Enterococcus faecalis HMC 571 assessed as time required to induce sub-MIC effect at 0.4 times MIC exposed for 2 hrs by plate counting method. In a few lines: as §5
For assay [22], the system named is Staphylococcus aureus. Description: Antimicrobial activity against vancomycin-intermediate-, methicillin-resistant Staphylococcus aureus 555 by microdilution method.

≈ marks a conversion by molar mass, not a printed value.

With `CCCCCCCCCCNCCN[C@@]1(C)C[C@H](O[C@H]2[C@H](Oc3c4cc5cc3Oc3ccc(cc3Cl)[C@@H](O)[C@@H](NC(=O)[C@@H](CC(C)C)NC)C(=O)N[C@@H](CC(N)=O)C(=O)N[C@H]5C(=O)N[C@H]3C(=O)N[C@H](C(=O)N[C@H](C(=O)O)c5cc(O)c(CNCP(=O)(O)O)c(O)c5-c5cc3ccc5O)[C@H](O)c3ccc(c(Cl)c3)O4)O[C@H](CO)[C@@H](O)[C@@H]2O)O[C@@H](C)[C@H]1O` [TELAVANCIN], the PAE in assay [1] came to 0 h; in assay [2], 1.2 h; in [3] it was 1.5 h; in assay [4], 9.6 h; in [5] it was 1.9 h; in [7] it was 8.7 h. The PAE was over 10 h in assay [8]; 1.9 h in [9]; 8.9 h in assay [10]; over 10.7 h in [12]; 2.1 h in [13]; 8.6 h in assay [15]. Also, the PAE came to 6 h in assay [16]; 8.3 h in assay [17]; 2 h in assay [18]; 0.8 h in [19]; 4.8 h in assay [20]; 9.6 h in assay [21]. For the same compound, the MIC in assay [6] came to 0.5 µg/mL (≈ 0.285 µM); in assay [11], 0.25 µg/mL (≈ 0.142 µM); in assay [14] it was 0.12 µg/mL (≈ 0.0684 µM); in assay [22] it was 0.5 µg/mL (≈ 0.285 µM).

For orientation: MIC means the lowest concentration that inhibits growth of the organism. Lower therefore signals a more susceptible organism.
